Assay results published in ChEMBL document CHEMBL2040734, “Benzothiazoles: search for anticancer agents” (2012).

Tests used:
Type in all cases: functional
[1] = tested on: SR; experiment: Cytotoxicity against human SR cells assessed as cell growth at 0.01 uM after 48 hrs by sulforhodamine B assay; conditions: read-out: Activity
[2] = tested on: KM12; experiment: Cytotoxicity against human KM12 cells assessed as cell growth at 1 uM after 48 hrs by sulforhodamine B assay; conditions: KM12, 48 h, read-out: Activity
[3] = tested on: SF-268; experiment: Cytotoxicity against human SF268 cells assessed as cell growth at 0.1 uM after 48 hrs by sulforhodamine B assay; conditions: SF-268, 48 h, read-out: Activity
[4] = tested on: NCI-H460; experiment: Cytotoxicity against human NCI-H460 cells assessed as cell growth at 0.01 uM after 48 hrs by sulforhodamine B assay; conditions: NCI-H460, 48 h, read-out: Activity
[5] = tested on: NCI-H522; experiment: Cytotoxicity against human NCI-H522 cells assessed as cell growth at 10 uM after 48 hrs by sulforhodamine B assay; conditions: NCI-H522, 48 h, read-out: Activity
[6] = tested on: HT-29; experiment: Cytotoxicity against human HT-29 cells assessed as cell growth at 1 uM after 48 hrs by sulforhodamine B assay; conditions: HT-29, 48 h, read-out: Activity
Outline: (§1)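 Five-dose NCI panel run at 0.01, 0.1, 1, 10 and 100 µM. Cells were in RPMI 1640 with 5% FBS and 2 mM L-glutamine, seeded at 5000–40,000 cells/well and pre-incubated 24 h. Drug was diluted from a DMSO stock into medium with 50 µg/ml gentamicin. Exposure was 48 h at 37 °C, 5% CO2. Cells were fixed with cold TCA and stained with 0.4% SRB, read at 515 nm. Percent growth came from time-zero, control and test absorbances.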

[7] = tested on: SK-MEL-28; experiment: Cytotoxicity against human SK-MEL-28 cells assessed as cell growth at 1 uM after 48 hrs by sulforhodamine B assay; conditions: SK-MEL-28, 48 h, read-out: Activity
[8] = tested on: Malme-3M; experiment: Cytotoxicity against human MALME-3M cells assessed as cell growth at 0.01 uM after 48 hrs by sulforhodamine B assay; conditions: read-out: Activity
[9] = tested on: HOP-62; experiment: Cytotoxicity against human HOP62 cells assessed as cell growth at 0.1 uM after 48 hrs by sulforhodamine B assay; conditions: HOP-62, 48 h, read-out: Activity; outline: as §1
[10] = tested on: A549; experiment: Cytotoxicity against human A549 cells assessed as cell growth at 10 '-5 M after 48 hrs by sulforhodamine B assay; conditions: A549, 48 h, read-out: Activity
Outline: (§2)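 Primary NCI-60 single-dose screen at 10 µM. Cells were grown in RPMI 1640 with 5% FBS and 2 mM L-glutamine and plated 24 h before drug addition. Compound was solubilized in DMSO, then exposed for 48 h at 37 °C under 5% CO2. Cells were TCA-fixed and stained with SRB, and absorbance was read at 515 nm. Growth was expressed relative to time-zero and untreated controls.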

[11] = tested on: SK-MEL-2; experiment: Cytotoxicity against human SK-MEL-2 cells assessed as cell growth at 1 uM after 48 hrs by sulforhodamine B assay; conditions: SK-MEL-2, 48 h, read-out: Activity
[12] = tested on: NCI/ADR-RES; experiment: Cytotoxicity against human NCI/ADR-RES cells assessed as cell growth at 0.01 uM after 48 hrs by sulforhodamine B assay; conditions: read-out: Activity
[13] = tested on: OVCAR-4; experiment: Cytotoxicity against human OVCAR4 cells assessed as cell growth at 0.1 uM after 48 hrs by sulforhodamine B assay; conditions: OVCAR-4, 48 h, read-out: Activity
[14] = tested on: UACC-62; experiment: Cytotoxicity against human UACC62 cells assessed as cell growth at 10 '-5 M after 48 hrs by sulforhodamine B assay; conditions: UACC-62, 48 h, read-out: Activity
[15] = tested on: SNB-19; experiment: Cytotoxicity against human SNB19 cells assessed as cell growth at 10 '-5 M after 48 hrs by sulforhodamine B assay; conditions: SNB-19, 48 h, read-out: Activity
[16] = tested on: OVCAR-3; experiment: Cytotoxicity against human OVCAR3 cells assessed as cell growth at 1 uM after 48 hrs by sulforhodamine B assay; conditions: OVCAR-3, 48 h, read-out: Activity
[17] = tested on: SK-MEL-5; experiment: Cytotoxicity against human SK-MEL-5 cells assessed as cell growth at 10 '-5 M after 48 hrs by sulforhodamine B assay; conditions: SK-MEL-5, 48 h, read-out: Activity
[18] = tested on: COLO 205; experiment: Cytotoxicity against human COLO205 cells assessed as cell growth at 0.01 uM after 48 hrs by sulforhodamine B assay; conditions: COLO 205, 48 h, read-out: Activity
Outline: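 NCI-60 five-dose screen. Cells were grown in RPMI 1640 with 5% FBS and 2 mM L-glutamine and preincubated 24 h. Compound (DMSO stock) was tested at 0.01, 0.1, 1, 10 and 100 µM for 48 h at 37 °C. Cells were fixed in situ with cold TCA (final 10%) and stained with 0.4% SRB. A515 was read, and percent growth was calculated against time-zero and control plates.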

[19] = tested on: MDA-MB-468; experiment: Cytotoxicity against human MDA-MB-468 cells assessed as cell growth at 0.1 uM after 48 hrs by sulforhodamine B assay; conditions: MDA-MB-468, 48 h, read-out: Activity
[20] = tested on: SK-MEL-2; experiment: Cytotoxicity against human SK-MEL-2 cells assessed as cell growth at 10 uM after 48 hrs by sulforhodamine B assay; conditions: SK-MEL-2, 48 h, read-out: Activity
[21] = tested on: SN12C; experiment: Cytotoxicity against human SN12C cells assessed as cell growth at 0.01 uM after 48 hrs by sulforhodamine B assay; conditions: read-out: Activity
[22] = tested on: SF-295; experiment: Cytotoxicity against human SF295 cells assessed as cell growth at 0.1 uM after 48 hrs by sulforhodamine B assay; conditions: SF-295, 48 h, read-out: Activity
[23] = tested on: ACHN; experiment: Cytotoxicity against human ACHN cells assessed as cell growth at 10 '-5 M after 48 hrs by sulforhodamine B assay; conditions: read-out: Activity; outline: as §2
[24] = tested on: RXF 393; experiment: Cytotoxicity against human RXF393 cells assessed as cell growth at 100 uM after 48 hrs by sulforhodamine B assay; conditions: RXF 393, 48 h, read-out: Activity
[25] = tested on: SW-620; experiment: Growth inhibition of human SW620 cells after 48 hrs by sulforhodamine B assay; conditions: SW-620, 48 h; for CC50: read-out: LC50 (the source's name)
Outline: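 Adherent NCI-60 lines were grown in RPMI 1640 with 5% FBS and 2 mM L-glutamine, plated at 5000–40,000 cells/well and preincubated 24 h. They were then exposed to five concentrations (0.01–100 µM, from a DMSO stock) for 48 h at 37 °C, 5% CO2. Cells were fixed with cold TCA (10% final, 60 min, 4 °C) and stained with 0.4% SRB. Dye was solubilized in 10 mM Tris base and A515 read. GI50 was derived from time-zero, control and treated absorbances.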

[26] = tested on: MDA-MB-468; experiment: Cytotoxicity against human MDA-MB-468 cells assessed as cell growth at 10 uM after 48 hrs by sulforhodamine B assay; conditions: MDA-MB-468, 48 h, read-out: Activity
[27] = tested on: SW-620; experiment: Cytotoxicity against human SW620 cells assessed as cell growth at 10 '-5 M after 48 hrs by sulforhodamine B assay; conditions: SW-620, 48 h, read-out: Activity

Compound: Cc1ccc2nc(Nc3c(C)cccc3C)sc2c1
- growth at 0.01 µM [1]: 98%
- growth at 1 µM [2]: 55%
- growth at 0.1 µM [3]: 100%
- growth at 0.01 µM [4]: 102%
- growth at 10 µM [5]: 28%
- growth at 1 µM [6]: 39%
- growth at 1 µM [7]: 66%
- growth at 0.01 µM [8]: 102%
- growth at 0.1 µM [9]: 98%
- growth at 10 µM [10]: 32.6%
- growth at 1 µM [11]: 67%
- growth at 0.01 µM [12]: 98%
- growth at 0.1 µM [13]: 89%
- growth at 10 µM [14]: 35.7%
- growth at 10 µM [15]: 59.5%
- growth at 1 µM [16]: 72%
- growth at 10 µM [17]: 26.8%
- growth at 0.01 µM [18]: 107%
- growth at 0.1 µM [19]: 82%
- growth at 10 µM [20]: 48%
- growth at 0.01 µM [21]: 88%
- growth at 0.1 µM [22]: 88%
- growth at 10 µM [23]: 52.2%
- growth at 100 µM [24]: 24%
- GI50 [25]: 949 nM
- TGI [25]: > 100000 nM
- CC50 [25]: > 100000 nM
- growth at 10 µM [26]: 9%
- growth at 10 µM [27]: 21.6%

Compound: Clc1cccc(Cl)c1Nc1nc2cccc(Cl)c2s1
- growth at 0.01 µM [1]: 100%
- growth at 1 µM [2]: 62%
- growth at 0.1 µM [3]: 97%
- growth at 0.01 µM [4]: 102%
- growth at 10 µM [5]: -71%
- growth at 1 µM [6]: 65%
- growth at 1 µM [7]: 77%
- growth at 0.01 µM [8]: 101%
- growth at 0.1 µM [9]: 96%
- growth at 10 µM [10]: 0.55%
- growth at 1 µM [11]: 71%
- growth at 0.01 µM [12]: 99%
- growth at 0.1 µM [13]: 83%
- growth at 10 µM [14]: -62.9%
- growth at 10 µM [15]: 13.8%
- growth at 1 µM [16]: 50%
- growth at 10 µM [17]: -71.3%
- growth at 0.01 µM [18]: 105%
- growth at 0.1 µM [19]: 81%
- growth at 10 µM [20]: -64%
- growth at 0.01 µM [21]: 91%
- growth at 0.1 µM [22]: 82%
- growth at 10 µM [23]: -18.9%
- growth at 100 µM [24]: -40%
- GI50 [25]: 1320 nM
- TGI [25]: 2780 nM
- CC50 [25]: 5860 nM
- growth at 10 µM [26]: -73%
- growth at 10 µM [27]: -84.9%
